Assay outcomes deposited in PubChem BioAssay by several laboratories.
GRK2 aptamer HTS = human GRK2 inhibition via aptamer displacement | P25098 | bead flow cytometry, FAM-aptamer displacement from GRK2 | inhibition of aptamer binding, % at 10 µM | 330,000 tested, 0.59% active | AID 488847;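 active = inhibition of aptamer binding above 40%, roughly 3 SD of noise, on plates passing a quality check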;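 note: median bead fluorescence of bound FAM aptamer so fluorescent compounds give negative values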
Scp-1 inhibitor = Scp-1 (human) phosphatase inhibition. Q9GZU7. Recombinant Scp1, phosphopeptide, malachite green phosphate absorbance. inhibition, % at 20 µM. 340,000 tested, 0.88% active. AID 493091;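 active = inhibition above about 50% at 20 µM, limit read from the data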;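 note: plate controls were DMSO wells with enzyme for no effect and wells lacking enzyme for full effect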
Target sequence (Q9GZU7 76-261 limits assumed): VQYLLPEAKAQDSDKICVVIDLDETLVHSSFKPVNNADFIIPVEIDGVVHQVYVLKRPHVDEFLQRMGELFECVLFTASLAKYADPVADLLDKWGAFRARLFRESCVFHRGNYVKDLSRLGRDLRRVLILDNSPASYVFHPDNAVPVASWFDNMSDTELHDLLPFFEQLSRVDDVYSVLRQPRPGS
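assay system = SCP-1 phosphatase catalytic domain, residues 76-261 | buffer or medium = 50 mM Tris acetate pH 5.5, 0.005% Tween-20, 10 mM MgCl2 | incubation = enzyme reaction 45 min at room temperature, colour 5 min, stabilisation 30 min | signal = Phosphate-binding colour reagent, absorbance read at 630 nm | measure = % inhibition at 20 µM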
SUMO1 PPI mod = SUMO1-SIM interaction modulation; SUMO1 binding to a labelled peptide, TR-FRET, 1 h; inhibition, % at 20 µM; AID 602429; 360,000 tested, 0.33% active; in the data active = inhibition above about 37%
Target sequence (P63165 whole entry, looked up): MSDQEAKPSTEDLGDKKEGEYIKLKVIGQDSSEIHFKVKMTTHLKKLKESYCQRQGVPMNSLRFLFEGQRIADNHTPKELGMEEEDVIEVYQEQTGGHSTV
LMPTP inh = blocks human LMPTP phosphatase. P24666. recombinant LMPTP-A, OMFP fluorogenic substrate, fluorescence intensity. inhibition, % at 20 µM. 360,000 tested, 0.22% active;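 active = compounds that cut the enzyme signal by at least half of the control window in the single-dose screen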;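 note: plate controls were DMSO wells with enzyme plus substrate for no effect and substrate without enzyme for full effect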
Target sequence (P24666 whole entry, looked up): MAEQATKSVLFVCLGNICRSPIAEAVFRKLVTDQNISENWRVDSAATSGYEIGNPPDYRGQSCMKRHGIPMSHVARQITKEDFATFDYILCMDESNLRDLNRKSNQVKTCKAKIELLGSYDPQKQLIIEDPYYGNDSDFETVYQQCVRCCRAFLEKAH
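Assay system: LMPTP-A phosphatase enzyme | Input: 0.625 nM enzyme | Also added: Fluorogenic phosphatase substrate OMFP at 400 µM final | Compound dosing: One test concentration per compound, 20 µM, with 3% DMSO overall | Schedule: 50 min enzyme reaction at room temperature, protected from light | Signal: Fluorescence intensity | Benchmarks: no-enzyme and uninhibited controls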
DNMT1 inh = DNMT1 (human) enzyme inhibition | P26358 | DNMT1 molecular beacon, Hinp1I cleavage, fluorescence | inhibition (reported as % activation of signal), % at 10 µM | 360,000 tested, 0.83% active; in the data active = inhibition above about 50%
STEP block = inhibitors of human striatal-enriched phosphatase STEP | recombinant STEP, OMFP fluorogenic substrate, fluorescence | inhibition, % at 20 µM | 360,000 tested, 0.25% active | AID 588621;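 active = inhibition at 20 µM, scaled per plate between control wells, above about 37%, limit read from the data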;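 note: 0% = DMSO with enzyme and substrate and 100% = substrate only without enzyme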
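Assay system: isolated STEP enzyme. Buffer or medium: pH 6.0 Bis-Tris with DTT and Tween 20. Also added: fluorogenic phosphatase substrate OMFP at 25 µM final. Dosing: 20 µM, 1% DMSO. Timing: 20 min reaction, room temperature, in the dark. Measured by: fluorescence intensity, excitation 480 nm, emission 540 nm. Evaluation: normalized % inhibition.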
GRK2 inh confirm = confirmation of human GRK2 inhibitors displacing RNA aptamer | shares compounds with GRK2 aptamer HTS | bead-bound GRK2, FAM-aptamer displacement, flow cytometry | aptamer displacement, % at 10 µM | 2,000 tested, 4% active;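 active = aptamer displacement above 40%, near three times the noise of non-fluorescent compounds, on plates passing quality checks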;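 note: negative values mostly reflect intrinsic compound fluorescence rather than true enhancement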
Aptamer quench SP = aptamer fluorescence quenching in GRK2 counter-screen. 2,000 tested, under 10 active. Carboxyfluorescein RNA aptamer on beads, flow cytometry quenching; stronger effect = lower value. shares compounds with GRK2 aptamer HTS. fluorescence response (% of DMSO), % at 10 µM;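 active = compounds that quench the bead-bound fluorescent RNA probe, cutting fluorescence to under half of the solvent control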;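 note: counterscreen run without GRK2 so only probe quenching by compound is measured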
GRK2 CP2 = confirmation of human GRK2 inhibitors binding RNA aptamer site; 360 tested, under 10 active; shares compounds with GRK2 aptamer HTS; bead-bound GRK2, FAM-aptamer displacement, flow cytometry; inhibition of aptamer binding, % at 10 µM;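 active = inhibition of aptamer binding above 40%, about triple the noise seen with nonglowing compounds, on plates passing quality control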;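 note: negative values mostly come from compounds that fluoresce themselves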
FAM quench SP = aptamer fluorescence quenching in GRK2 counter-screen. shares compounds with GRK2 aptamer HTS. carboxyfluorescein RNA aptamer beads, flow cytometry quenching; stronger effect = lower value. fluorescence response vs DMSO, % at 10 µM. 360 tested, under 10 active;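 active = response vs DMSO under 50%, meaning signal dropped by over half, treated as fluorescence quencher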;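 note: labelled aptamer on streptavidin beads without GRK2 as a quench counter-screen; 100% = bead fluorescence of DMSO wells and lower means quenching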
Active calls of the source: *; x = no result shown. The list is not random: actives were taken first. Their share in the collection is about 2.1%.

SMILES	GRK2 aptamer HTS	Scp-1 inhibitor	SUMO1 PPI mod	LMPTP inh	DNMT1 inh	STEP block	GRK2 inh confirm	Aptamer quench SP	others
CCC(Oc1ccccc1)C(=O)Nc1nnc(S(=O)(=O)Nc2ccccc2)s1 (centres undefined)	49.0*	-15.3	10.2	1.7	5.5	-1.0	-2.8	103.6
CC1Cc2nc(SCC(=O)N3CCCC3)n(C)c(=O)c2S1 (centres undefined)	100.0*	6.0	-1.7	-1.0	1.6	1.3	-0.8	95.6
COc1ccc(CN(C)C(=O)c2cccc(S(=O)(=O)N3CCCc4ccccc43)c2)c(OC)c1OC	x	-5.7	-23.2	-6.4	-7.3	3.5	-31.8	98.8
COc1ccc(OC)c(/C=N\NC(=O)c2cc3c(ccc4ccccc43)o2)c1	5.0	-8.3	-2.3	2.6	5.8	-0.2	x	x
COc1ccc(-c2cc(C(=O)Nc3cccc(C(C)=O)c3)no2)cc1	0.0	-6.5	4.3	0.4	6.8	-3.4	-1.0	98.6
CC(C)N1C(=O)NC2NC(=O)N(C(C)C)C21 (centres undefined)	x	x	2.2	-1.2	5.3	-0.6	x	x
COC(=O)C[C@H]1C=C[C@H](NC(=O)Nc2ccccc2F)[C@@H](CO)O1	x	x	8.4	0.0	x	x	x	x
O=C1NC[C@H](CCCCN2CCN(CC3CCCCC3)C(=O)C2=O)N(CC2CCCCC2)C1=O	x	x	-0.9	-0.8	x	x	x	x
Nc1ccc2nc(-c3cccc(-c4nc5ccc(N)cc5[nH]4)c3)[nH]c2c1	99.0*	-9.8	9.7	45.8	-8.5	18.2	-53.1	89.6
N#C/C(=C\c1c(N2CCC(C(N)=O)CC2)nc2ccccn2c1=O)S(=O)(=O)c1ccc(Cl)cc1	41.0*	-6.2	-14.5	0.5	-1.9	1.7	-0.9	99.3
CCC(C)(C)NC(=O)C(c1ccccc1)N(C(=O)c1csnn1)C1CC1 (centres undefined)	60.0*	-2.3	2.4	-0.4	1.4	0.2	-0.6	99.2
Cc1ccc(CNC(=O)CCS(=O)(=O)c2ccc3c(c2)NC(=O)C(C)S3)cc1 (centres undefined)	8.0	14.2	-0.2	-1.1	4.6	2.0	x	x	GRK2 CP2=8.5;FAM quench SP=102.0
[O-]/C(=C(\C(=S)Nc1ccc(Cl)cc1)[n+]1ccccc1)c1ccc(OC(F)F)cc1	53.0*	-3.0	-3.7	0.9	-21.2	1.9	0.8	105.1
CC(=O)c1cc2cccc(OC3(C)CCN(Cc4ccc(-c5ccccn5)cc4)C3)c2o1 (centres undefined)	x	x	-17.6	1.1	-2.0	-1.2	x	x
CCOC(=O)C1(Cc2cccc(F)c2)CCN(CC(O)CO)CC1 (centres undefined)	78.0*	-4.0	4.0	0.8	-2.5	5.6	-0.6	103.2
CN(C)CCNc1ccc(CO)c2sc3ccc(O)cc3c(=O)c12	x	9.6	-43.1	9.3	40.5	3.7	x	x
Cc1nc(-c2cc(C#N)c(=O)[nH]c2C)cs1	2.0	-10.5	0.0	-1.6	-3.1	-0.3	x	x
Nc1ccc(O)c2c1C(=O)c1ccccc1C2=O	41.0*	79.9*	13.1	72.5*	89.0*	36.7*	0.8	93.5
O=C(C[C@H]1C[C@H]2c3cc(NS(=O)(=O)c4ccc(F)cc4)ccc3O[C@H]2[C@H](CO)O1)NCc1ccncc1	x	x	1.4	-1.4	1.5	0.0	x	x
COc1ccc(CCNC(=O)C2(C)CCC(=O)N2Cc2ccc(C)cc2)cc1OC (centres undefined)	2.0	-10.6	-0.6	-1.8	0.7	1.1	-1.0	85.0
CCNc1ccc(S(=O)(=O)N(C)C)cc1[N+](=O)[O-]	66.0*	58.7*	-14.8	0.4	4.0	-1.3	-3.3	96.6
